Legend:
Substance-P receptor = Substance-P receptor (Homo sapiens, UniProt P25103); assay: Inhibition of [125I]-BH-Substance P binding to tachykinin receptor 1 in human IM-9 cells; assay type: cell-based
Cavia porcellus [1] = assay: Percent inhibition of capsaicin-induced plasma extravasation in guinea-pig trachea at 3 mg/kg intravenous administration; assay type: functional
Cavia porcellus [2] = assay: Inhibition of capsaicin-induced plasma extravasation in guinea-pig trachea on intravenous administration; assay type: functional
Cavia porcellus [3] = assay: Inhibition of capsaicin-induced plasma extravasation in guinea-pig trachea on peroral administration; assay type: functional; conditions: po
Outline: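 Male Hartley guinea pigs (n = 6); sample given orally 45 min before pentobarbital 35 mg/kg ip. Capsaicin […] plus Evans' blue 20 mg/kg iv in ethanol-saline (3:7); trachea removed 10 min later after saline perfusion. Dye extracted in acetone-sodium sulfate and read at 620 nm per g tissue. Inhibition calculated relative to blank and control means.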

Chain of Substance-P receptor (P25103 whole entry): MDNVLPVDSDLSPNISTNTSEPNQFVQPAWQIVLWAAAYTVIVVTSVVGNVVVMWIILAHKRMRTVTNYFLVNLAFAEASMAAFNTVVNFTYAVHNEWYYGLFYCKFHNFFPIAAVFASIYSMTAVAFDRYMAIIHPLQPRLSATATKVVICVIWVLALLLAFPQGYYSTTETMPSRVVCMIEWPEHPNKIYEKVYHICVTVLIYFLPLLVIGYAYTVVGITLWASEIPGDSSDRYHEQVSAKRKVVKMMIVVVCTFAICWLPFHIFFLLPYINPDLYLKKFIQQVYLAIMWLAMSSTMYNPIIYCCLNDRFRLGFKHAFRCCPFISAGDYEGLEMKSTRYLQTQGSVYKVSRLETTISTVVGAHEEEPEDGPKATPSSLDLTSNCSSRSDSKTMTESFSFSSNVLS

SMILES	IC50 (Substance-P receptor) [nM]	further results
COc1ccccc1CNCc1c(-c2ccccc2)c2ccccc2c(=O)n1C	460	
COc1ccccc1CNCc1c(-c2ccccc2)c2cc(C)c(C)cc2c(=O)n1C		inhibition in vivo at 3 mg/kg (Cavia porcellus [1]): 36.3%
COc1ccccc1CN(C)C(=O)c1c(-c2ccc(F)cc2)c2cccnc2c(=O)n1C		ED50 (Cavia porcellus [2]): 0.084 mg/kg
CN(Cc1ccccc1Cl)C(=O)c1c(-c2ccc(F)cc2)c2cccnc2c(=O)n1C	32	
Cc1ccc(-c2c(C(=O)N(C)Cc3cc(Cl)cc(Cl)c3)n(C)c(=O)c3ncccc23)cc1	3.4	
Cc1ccccc1-c1c(C(=O)N(C)Cc2cc(C(F)(F)F)cc(C(F)(F)F)c2)n(C)c(=O)c2ccccc12		ED50 (Cavia porcellus [2]): 0.18 mg/kg; ED50 (Cavia porcellus [3]): 0.81 mg/kg
COc1ccccc1CNC(=O)c1c(-c2ccccc2)c2ccccc2c(=O)n1C	860	
Cc1cc2c(-c3ccccc3)c(NC(=O)N(C)Cc3ccccc3)n(C)c(=O)c2cc1C		inhibition in vivo at 3 mg/kg (Cavia porcellus [1]): 57.3%
Cc1cc2c(-c3ccccc3)c(C(=O)N(C)Cc3cc(C(F)(F)F)cc(C(F)(F)F)c3)n(C)c(=O)c2cc1C		ED50 (Cavia porcellus [2]): 0.49 mg/kg
Cc1cc2c(-c3ccccc3)c(NC(=O)N(C)Cc3ccccc3Cl)n(C)c(=O)c2cc1C		inhibition in vivo at 3 mg/kg (Cavia porcellus [1]): 58.5%
Cc1ccccc1-c1c(C(=O)NCc2cc(C(F)(F)F)cc(C(F)(F)F)c2)n(C)c(=O)c2ccccc12		ED50 (Cavia porcellus [2]): 1.1 mg/kg
COc1ccccc1CNC(=O)c1c(-c2ccccc2C)c2ccccc2c(=O)n1C	470	
COc1ccccc1CN[C@H]1CCCN[C@H]1c1ccccc1 [CP-99994]		ED50 (Cavia porcellus [2]): 0.017 mg/kg; ED50 (Cavia porcellus [3]): 8.7 mg/kg

Further lines, with some results ahead:

IC50 (Substance-P receptor) [nM]	SMILES	further results
480	CN(Cc1ccccc1Cl)C(=O)Nc1c(-c2ccc(F)cc2)c2ccccc2c(=O)n1C	
800	COc1ccccc1CN(C)Cc1c(-c2ccccc2)c2cc(C)c(C)cc2c(=O)n1C	
110	CN(Cc1c(-c2ccccc2)c2ccccc2c(=O)n1C)C(=O)Cc1cc(C(F)(F)F)cc(C(F)(F)F)c1	
5.1	Cc1cc(C)cc(CN(C)C(=O)c2c(-c3ccc(F)cc3)c3cccnc3c(=O)n2C)c1	
4.4	Cc1ccc(-c2c(C(=O)N(C)Cc3cc(C)cc(C)c3)n(C)c(=O)c3ncccc23)cc1	
600	CN(Cc1cc(C(F)(F)F)cc(C(F)(F)F)c1)Cc1c(-c2ccccc2)c2ccccc2c(=O)n1C	
140	Cc1cc2c(-c3ccccc3)c(NC(=O)NCc3ccccc3)n(C)c(=O)c2cc1C	
250	Cc1cc2c(-c3ccccc3)c(CNCc3cc(C(F)(F)F)cc(C(F)(F)F)c3)n(C)c(=O)c2cc1C	
32	Cc1cc(C)cc(CN(C)C(=O)c2c(-c3ccccc3C)c3ccccc3c(=O)n2C)c1	
0.25	CN(Cc1cc(C(F)(F)F)cc(C(F)(F)F)c1)C(=O)c1c(-c2ccccc2)c2cccnc2c(=O)n1C	ED50 (Cavia porcellus [2]): 0.027 mg/kg; ED50 (Cavia porcellus [3]): 0.17 mg/kg
0.4	CN(Cc1cc(C(F)(F)F)cc(C(F)(F)F)c1)C(=O)c1c(-c2ccc(F)cc2)c2ccccc2c(=O)n1C	ED50 (Cavia porcellus [2]): 0.063 mg/kg; ED50 (Cavia porcellus [3]): 1 mg/kg
0.21	CN(Cc1cc(C(F)(F)F)cc(C(F)(F)F)c1)C(=O)c1c(-c2ccc(F)cc2)c2cccnc2c(=O)n1C	ED50 (Cavia porcellus [2]): 0.017 mg/kg; ED50 (Cavia porcellus [3]): 0.068 mg/kg
54	Cc1cc2c(-c3ccccc3)c(NC(=O)N(C)Cc3cc(C(F)(F)F)cc(C(F)(F)F)c3)n(C)c(=O)c2cc1C	
840	Cc1cccc(NC(=O)Nc2c(-c3ccccc3)c3cc(C)c(C)cc3c(=O)n2C)c1	
1100	CN(Cc1ccccc1)C(=O)Nc1c(-c2ccccc2)c2ccccc2c(=O)n1C	
28	Cc1cc(C)cc(CN(C)C(=O)Nc2c(-c3ccccc3)c3cc(C)c(C)cc3c(=O)n2C)c1	
7	Cc1ccc(-c2c(C(=O)N(C)Cc3cc(C(F)(F)F)cc(C(F)(F)F)c3)n(C)c(=O)c3ncccc23)cc1 [7-METHYL-8-OXO-5-P-TOLYL-7,8-DIHYDRO-[1,7]NAPHTHYRIDINE-6-CARBOXYLIC ACID (3,5-BIS-TRIFLUOROMETHYL-BENZYL)-METHYL-AMIDE (STRUCTURAL MIX)]	ED50 (Cavia porcellus [3]): 0.11 mg/kg
1.1	Cn1c(C(=O)NCc2cc(C(F)(F)F)cc(C(F)(F)F)c2)c(-c2ccc(F)cc2)c2cccnc2c1=O	ED50 (Cavia porcellus [2]): 0.48 mg/kg

Source: ChEMBL document CHEMBL1128504, “Novel, potent, and orally active substance P antagonists: synthesis and antagonist activity of N-benzylcarboxamide derivatives of pyrido[3,4-b]pyridine” (J Med Chem, 1995)
